# In ChEMBL document CHEMBL1147102, “rpoN gene of Pseudomonas aeruginosa alters its susceptibility to quinolones and carbapenems” (2007):
# Experiments:
# Type in all cases: functional
# Pseudomonas aeruginosa [1] = assay: Antimicrobial activity against Pseudomonas aeruginosa PAO1 with rpoN mutation after 24 hrs; details: PAO1, 24 h
# Summary of the method: (§1)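 Broth microdilution in LB broth, inoculum 1 × 10⁶ cells/ml. MIC read after 24 h at 37°C as the lowest concentration giving complete growth inhibition by unaided eye. For MBC, 10 μl from each well without visible growth was plated on LB agar and incubated 24 h at 37°C.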
# Pseudomonas aeruginosa [2] = assay: Antimicrobial activity against Pseudomonas aeruginosa PAO1 with pvdS mutation after 24 hrs; details: PAO1, 24 h; summary of the method: as §1
# Pseudomonas aeruginosa [3] = assay: Antimicrobial activity against wild type Pseudomonas aeruginosa PAO1 after 24 hrs; details: PAO1, 24 h; summary of the method: as §1
# Pseudomonas aeruginosa [4] = assay: Increase in vqsR gene expression in Pseudomonas aeruginosa PAO1 with rpoN mutation at 8 ug/ml relative to wild type
# Summary of the method: (§2)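 Overnight LB cultures were washed and resuspended in fresh LB with ofloxacin 8 μg/ml. Sampling was at 0, 1, 3 and 5 h, with RNA stabilized immediately. DNase-treated total RNA (~650 ng) was reverse transcribed. qRT-PCR was quantified against external plasmid standard curves and normalized to the rpsL reference gene. Triplicate reactions.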
# Pseudomonas aeruginosa [5] = assay: Increase in pvdS gene expression in Pseudomonas aeruginosa PAO1 with rpoN mutation at 8 ug/ml after 3 hrs relative to wild type; summary of the method: as §2
# Pseudomonas aeruginosa [6] = assay: Increase in GFP tagged vqsR protein expression in Pseudomonas aeruginosa PAO1 with rpoN mutation at 8 ug/ml by flow cytometry relative to wild type
# Summary of the method: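 Strains carried a plasmid GFP reporter driven by the vqsR promoter. Cells were grown in LB broth with carbenicillin 400 μg/ml. Stationary-phase (overnight) cultures were washed, resuspended in fresh LB and given ofloxacin 8 μg/ml. Samples were taken over 0–5 h, washed and resuspended in PBS. Mean fluorescence intensity came from 20,000 events, corrected for background (PAO1 without gfp). Three experiments.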
smiles,measurement,setting,value
O=C(O)c1cn(C2CC2)c2cc(N3CCNCC3)c(F)cc2c1=O [CIPROFLOXACIN],MBC,Pseudomonas aeruginosa [1],2 µg/mL
same,MIC,Pseudomonas aeruginosa [1],0.25 µg/mL
same,MBC,Pseudomonas aeruginosa [2],0.25 µg/mL
same,MIC,Pseudomonas aeruginosa [2],0.125 µg/mL
same,MBC,Pseudomonas aeruginosa [3],0.5 µg/mL
same,MIC,Pseudomonas aeruginosa [3],0.125 µg/mL
CC1COc2c(N3CCN(C)CC3)c(F)cc3c(=O)c(C(=O)O)cn1c23 (configuration not stated) [OFLOXACIN],Fold change,Pseudomonas aeruginosa [4],2.5
same,MBC,Pseudomonas aeruginosa [1],2 µg/mL
same,MIC,Pseudomonas aeruginosa [1],1 µg/mL
same,MBC,Pseudomonas aeruginosa [2],2 µg/mL
same,MIC,Pseudomonas aeruginosa [2],1 µg/mL
same,MBC,Pseudomonas aeruginosa [3],1 µg/mL
same,MIC,Pseudomonas aeruginosa [3],1 µg/mL
same,Fold change,Pseudomonas aeruginosa [5],30
same,Fold change,Pseudomonas aeruginosa [6],8
C[C@@H](O)[C@H]1C(=O)N2C(C(=O)[O-])=C(SC3Cn4cnc[n+]4C3)[C@H](C)[C@H]12 (some centres not stated) [BIAPENEM],MBC,Pseudomonas aeruginosa [1],16 µg/mL
same,MIC,Pseudomonas aeruginosa [1],0.5 µg/mL
same,MBC,Pseudomonas aeruginosa [2],1 µg/mL
same,MIC,Pseudomonas aeruginosa [2],0.5 µg/mL
same,MBC,Pseudomonas aeruginosa [3],2 µg/mL
same,MIC,Pseudomonas aeruginosa [3],0.5 µg/mL
C[C@@H](O)[C@H]1C(=O)N2C(C(=O)O)=C(SCCNC=N)C[C@H]12 [IMIPENEM ANHYDROUS],MBC,Pseudomonas aeruginosa [1],16 µg/mL
same,MIC,Pseudomonas aeruginosa [1],1 µg/mL
same,MBC,Pseudomonas aeruginosa [2],4 µg/mL
same,MIC,Pseudomonas aeruginosa [2],1 µg/mL
same,MBC,Pseudomonas aeruginosa [3],1 µg/mL
same,MIC,Pseudomonas aeruginosa [3],1 µg/mL
